# Assay outcomes (PubChem)
# MrgX1 agonist: activates human MrgX1 receptor signaling; Q96LB2; MrgX1-HEK293 cells, Fluo-4 calcium fluorescence, agonist mode; hits give high values; B-score at 10 µM; 0.44% of 310,000 active;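 active = calcium response B-score plate-corrected fluorescence ratio at least 3 library SD, with starting fluorescence B-score inside 5 SD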
# Target sequence (Q96LB2 whole entry, looked up): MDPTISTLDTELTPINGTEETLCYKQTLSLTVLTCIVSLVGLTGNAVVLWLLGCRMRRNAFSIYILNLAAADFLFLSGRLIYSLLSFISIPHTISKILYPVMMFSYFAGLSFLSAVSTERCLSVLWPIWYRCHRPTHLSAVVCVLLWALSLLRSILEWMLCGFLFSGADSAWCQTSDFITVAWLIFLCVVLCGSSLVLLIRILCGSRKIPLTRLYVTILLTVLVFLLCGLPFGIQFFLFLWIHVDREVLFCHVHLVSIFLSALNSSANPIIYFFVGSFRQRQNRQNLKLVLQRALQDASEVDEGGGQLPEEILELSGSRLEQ
#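 Material – MrgX1-expressing HEK293 cells · Input – 15,000 cells seeded per well · Dosing – compound as first of three additions · Times – overnight seeding, then 1 h dark dye loading · Measured by – kinetic Fluo-4 NW fluorescence of intracellular calcium · Read-out – B-scored fluorescence response ratio · Benchmarks – positive and negative control wells on each plate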
# RGS4 act: potentiators or activators of RGS4 | HEK293 M3R/inducible RGS4, carbachol calcium flux Fluo4; hits give low values | B-score at 10 µM | 0.92% of 310,000 active;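 active = B-score of the integrated calcium signal more than 4 SD below the library mean, with starting fluorescence not abnormally high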;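 note: negative B-score means reduced calcium response which marks RGS4 activation or potentiation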
#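 Reagent: ECmax carbachol challenge; Test system: M3R-expressing HEK293 line, RGS4 induced by doxycycline; Schedule: overnight RGS4 induction, 30 min dye load 37 °C, 20 min compound RT; Detection: calcium dye Fluo4 fluorescence; Read-out: Agonist-evoked peak-minus-minimum fluorescence over baseline, integrated ratio, B score.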
# MrgX1 antagonist: human MrgX1 receptor antagonism, primary screen | Q96LB2 | B-score at 10 µM | 1.3% of 310,000 active | MRGX1-HEK293 calcium flux, Fluo-4, BAM8-22 antagonism; hits give low values;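 active = calcium-response B-score plate-corrected more than 3 library SD below zero, starting fluorescence within 5 deviations, no agonist response on first addition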;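 note: peak minus trough fluorescence over baseline after final BAM8-22 challenge near maximal dose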
# MrgX1 allo act: allosterically activates human MrgX1 receptor signaling. Q96LB2. MrgX1-HEK293, Fluo-4 calcium flux, FDSS; hits give high values. B-score at 10 µM. 0.63% of 310,000 active. AID 588675;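 active = plate-corrected calcium response at least 3 library SD above typical, normal starting fluorescence, not activating the receptor alone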;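 note: compound read alongside a low EC10 to EC30 dose of BAM8-22 agonist; peak minus trough fluorescence over baseline measured at the second addition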
# RGS4 block: inhibitors of human RGS4. P49798. HEK293 M3R/RGS4 inducible, Fluo-4 calcium flux; hits give high values; triggered by carbachol at its EC20. B-score at 10 µM. 0.45% of 310,000 active;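 active = B-score, a plate-corrected calcium signal, over three deviations above library mean, with baseline fluorescence within five deviations of library mean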;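 note: RGS4 expression induced by doxycycline in cells with stable M3 receptor; B-score is computed from the integrated fluorescence ratio over baseline after carbachol; higher B-score means a larger calcium signal and so more RGS4 inhibition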
# Target sequence (P49798 whole entry, looked up): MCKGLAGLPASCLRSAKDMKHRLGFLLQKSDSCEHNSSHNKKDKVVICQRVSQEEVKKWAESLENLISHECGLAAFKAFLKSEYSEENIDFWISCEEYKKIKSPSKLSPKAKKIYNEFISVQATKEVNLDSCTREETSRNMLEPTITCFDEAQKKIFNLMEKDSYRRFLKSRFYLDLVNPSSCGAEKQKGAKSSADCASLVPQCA
# MrgX1 antag conf: reconfirmed antagonist of human MrgX1 receptor signaling; shares compounds with MrgX1 antagonist; MrgX1-HEK293, BAM8-22 calcium flux, Fluo-4; hits give low values; remaining BAM8-22 calcium response % of control (hits give low values), % at 10 µM; 19% of 2,300 active;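 active = remaining agonist calcium response no higher than 100% minus 3 SD of agonist-only control wells, with starting fluorescence near control levels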;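 note: agonist BAM8-22 given at a near maximal EC90 to ECmax level; peak minus minimum fluorescence divided by baseline after agonist addition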
# HEK293 Ca flux: counter-screen for MrgX1 antagonists: effect in parental HEK293 cells. shares compounds with MrgX1 antagonist. Fluo-4 calcium fluorescence, FDSS. fluorescence ratio F(max-min)/F0 at 10 µM. 2% of 4,000 active;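 active = duplicate-averaged calcium fluorescence ratio at least three times the standard deviation of buffer wells, a nonspecific response in parental cells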
# HEK293 Ca counter: activity in parental HEK293 cells without MrgX1 | parental HEK293 calcium flux, Fluo-4 fluorescence ratio; hits give high values | 0.4% of 4,000 active | fluorescence ratio F(max-min)/F0 at 10 µM | shares compounds with MrgX1 antagonist;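 active = calcium fluorescence ratio, averaged over duplicates, at least 3 SD of the buffer-well ratio, meaning a nonspecific response in receptor-free cells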;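 note: untransfected parental HEK293 lacking MrgX1 used as counterscreen for MrgX1 allosteric activators; fluorescence change taken during the second addition on a kinetic imager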
# HEK293 Ca cntr2: counter-screen for MrgX1 activators: effect in parental HEK293 cells; shares compounds with MrgX1 antagonist; Fluo-4 calcium fluorescence (FDSS); hits give high values; fluorescence ratio F(max-min)/F0 at 10 µM; 8.7% of 4,000 active; AID 624115;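 active = calcium fluorescence ratio at least three times the spread of buffer wells, meaning a non-specific response in parental cells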
# Starred values were filed as active, the others as inactive; i = inactive; / = not tested or not shown. Only some compounds are listed: those with a hit (about 3.5% of all), similar ones and a draw of the others.
SMILES,MrgX1 agonist,RGS4 act,MrgX1 antagonist,MrgX1 allo act,RGS4 block,MrgX1 antag conf,HEK293 Ca flux,HEK293 Ca counter,HEK293 Ca cntr2
Cc1cc(C)n(CCCNC(=O)c2ccc3c(c2)NC(=O)CS3)n1,i,i,-8*,i,i,i,i,i,i
Cc1nc2c(ccc3nc(NC(=O)c4ccc5c(c4)OCCO5)sc32)s1,i,i,-10*,i,i,79%*,i,i,i
Cc1nnc(NC(=O)c2ccc(S(=O)(=O)N3CCCCCC3)cc2)o1,i,i,-12*,i,i,i,i,i,i
CN(C)CCN1CC(O)=C(c2nc3ccccc3s2)C1=N,i,i,-5.7*,i,i,i,i,i,i
CCc1cccc(C)c1NC(=O)Cc1ccsc1,i,i,i,i,i,/,/,/,/
Cc1cc(SCC(=O)Nc2cccc(S(N)(=O)=O)c2)c(C)cc1Br,i,i,-9.8*,i,i,i,i,i,i
Nc1c(-c2ccsc2)cnc2ncnn12,i,i,i,i,i,/,/,/,/
CCOC(=O)c1ccc(COC(=O)c2ccc3c(c2)-c2ccccc2C3=O)cc1,i,i,i,i,i,/,/,/,/
CC(/C=N\NC(=O)Cn1c(C)nc2ccccc21)=C\c1ccccc1,i,i,-11*,i,i,i,i,i,i
O=C(Nc1ccccc1)c1ccc(CSc2ccccn2)cc1,i,i,i,i,i,/,/,/,/
CCOCCn1c(CCCO)nc2ccccc21,i,i,-11*,i,i,i,i,i,i
CCc1ccc(CN(C(=O)c2cc3ccccc3oc2=O)C2CCS(=O)(=O)C2)cc1 (stereo not drawn),i,i,i,i,i,/,/,/,/
COc1ccc(S(=O)(=O)N(CCc2ccccc2)CC(N)=O)cc1,i,i,-5.4*,i,i,i,i,i,i
CC1O[C@@H]2O[C@](O[C@H](C)CC[C@@H](C)O)(c3ccccc3)O[C@@H]2C[C@H]1O (stereo partly drawn),i,i,i,i,i,/,/,/,/
O=[N+]([O-])c1cccc(-c2n[nH]c(=S)n2Cc2ccccc2)c1,i,i,-17*,i,i,i,i,i,i
O=C(Nc1c(F)cc(F)cc1Br)c1cccnc1,i,i,i,i,i,/,/,/,/
COC(=O)[C@H](C)[C@@H]1C[C@@]1(C)[C@@H](NC(=O)OCc1ccccc1)c1ccccc1,i,i,-5.4*,i,i,75%*,i,i,i
COc1cc(OC)cc(C(=O)NCC(=O)OCC(=O)NC(C)(C)C)c1,i,i,i,i,i,/,/,/,/
Cc1cc(C)cc(NC(=O)C2CCN(S(=O)(=O)c3ccc4c(c3)NC(=O)C(C)S4)CC2)c1 (stereo not drawn),i,i,i,i,i,/,/,/,/
CC(C)(C)C(=O)/C=c1\[nH]c(=O)/c(=C\c2ccc(F)cc2)s1,i,i,i,i,i,/,/,/,/
CC(=O)N1CCN(c2nc(-c3cccs3)nc3ccccc23)CC1,i,i,-4.7*,i,i,i,i,i,i
CSc1nc(SCCO)c2sc3nc(-c4ccco4)c4c(c3c2n1)CC(C)(C)OC4,/,i,/,/,i,/,/,/,/
Cc1cc(N)n2ncc(-c3ccc(F)cc3)c2n1,i,i,i,i,i,/,/,/,/
